Results as given in ChEMBL document CHEMBL1134834, “Quinoxalinylethylpyridylthioureas (QXPTs) as potent non-nucleoside HIV-1 reverse transcriptase (RT) inhibitors. Further SAR studies and identification of a novel orally bioavailable hydrazine-based antiviral agent” (J Med Chem, 2001).

What was measured:
[1] = test system: NIH3T3; experiment: Cytotoxicity on 3T3 fibroblasts (3T3F) murine cell line (O.D.=0.131+/-0.014); type: functional; settings: Mus musculus, read-out: TC50 (the source's name)
[2] = test system: CEM-SS; experiment: Concentration which produces a 50% survival of HIV-1 infected cells relative to uninfected control CEM-SS cells (in vitro anti-HIV activity); type: functional, cell-based; settings: Homo sapiens
In short: (§1)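 CEM-SS T4 lymphocytes infected with wild-type HIV-1. Protection from virus-induced cell death is scored against an AZT-treated positive control run under identical conditions. […] SI = IC50/EC50.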

[3] = test system: CEM-SS; experiment: Concentration which results in 50% survival of uninfected untreated control CEM-SS cells (cytotoxicity of the compound); type: functional, cell-based; settings: Homo sapiens, read-out: IC50 (the source's name)
[4] = test system: C8166; experiment: Concentration which results in 50% survival of uninfected untreated control C8166 cells (cytotoxicity of the compound); type: functional, cell-based; settings: Homo sapiens
In short: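 Toxicity in uninfected C8166 cells by MTT reduction to formazan, read spectrophotometrically.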

[5] = test system: Human immunodeficiency virus 1; experiment: Concentration which produces a 50% survival of HIV-1 infected cells relative to uninfected control C8166 cells; type: functional, organism-based; settings: Human immunodeficiency virus 1, C8166
[6] = test system: Daudi; experiment: Cytotoxicity on Daudi Human(DH) cell line (O.D.=0.129+/-0.018); type: functional; settings: read-out: TC50 (the source's name)
[7] = species: Mus musculus; experiment: Cytotoxicity on NSO murine cell line (O.D.=0.125+/-0.015); type: functional; settings: read-out: TC50 (the source's name)
[8] = target: T1, Human immunodeficiency virus type 1 reverse transcriptase (Human immunodeficiency virus 1, UniProt Q72547); experiment: Inhibition of HIV-1 Mutant HIV-1 RT enzymes containing the single amino acid substitution […]
[9] = target: Human immunodeficiency virus type 1 reverse transcriptase (Human immunodeficiency virus 1, UniProt Q72547, V106A); experiment: Inhibition of HIV-1 Mutant HIV-1 RT enzymes containing the single amino acid substitution V106A
[10] = target: Human immunodeficiency virus type 1 reverse transcriptase (Human immunodeficiency virus 1, UniProt Q72547, Y181I); experiment: Inhibition of HIV-1 Mutant HIV-1 RT enzymes containing the single amino acid substitution Y181I
[11] = target: Human immunodeficiency virus type 1 reverse transcriptase (Human immunodeficiency virus 1, UniProt Q72547, Y188L); experiment: Inhibition of HIV-1 Mutant HIV-1 RT enzymes containing the single amino acid substitution Y188L
[12] = target: T1, Human immunodeficiency virus type 1 reverse transcriptase; experiment: Inhibition of HIV-1 wild-type RT
[13] = (§2) Cytotoxicity on normal human lymphocytes(HL) (O.D.=0.114+/-0.01); type: functional; settings: read-out: TC50 (the source's name)
[14] = Selectivity index was (IC50/EC50) determined in C8166 cells; type: functional
[15] = Selectivity index (IC50/EC50) was determined in CEM-SS cells; type: functional
In short: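 CEM-SS (T4 lymphocyte) cells infected with wild-type HIV-1 were scored for protection from virus-induced cell death. […] SI = IC50/EC50. An AZT-treated positive control was run in parallel under identical conditions.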

[16] = target: Human immunodeficiency virus type 1 reverse transcriptase (Human immunodeficiency virus 1, UniProt Q72547, K103N); experiment: Inhibition of HIV-1 Mutant HIV-1 RT enzymes containing the single amino acid substitution K103N
[17] = Selectivity index was determined in C8166 cells; type: functional
In short: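 C8166 CD4+ T-cell line (HTLV-I genome, only tat expressed) acutely infected with lymphocytotropic HIV-1 IIIB. […] Read-out is HIV-p24 antigen in supernatants. AZT positive control was run at the same time. SI = IC50/EC50.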

[18] = Selectivity index was determined in CEM-SS cells; type: functional; in short: as §1
[19] = as §2; settings: read-out: TC50 (the source's name)

Fc1cccc2c1nc(OCCNC(=S)Nc1ccc(Br)cn1)c1cccn12
CC50 [1]: > 1000 µM | EC50 [2]: 0.0029 µM | CC50 [3]: > 2 µM | IC50 [4]: 125 µM | EC50 [5]: 0.02 µM | CC50 [6]: > 1000 µM | CC50 [7]: > 1000 µM | Ki [8]: 0.15 µM | Ki [9]: 0.029 µM | Ki [10]: 0.3 µM | Ki [11]: 0.7 µM | Ki [12]: 0.058 µM | CC50 [13]: > 1000 µM | SI [14]: 6250 | SI [15]: >690 | Ki [16]: 0.35 µM

O=c1c2cccn2c2c(F)cccc2n1CCNC(=S)Nc1ccc(Br)cn1
CC50 [1]: 500 µM | EC50 [2]: 0.0019 µM | CC50 [3]: > 2 µM | IC50 [4]: 21 µM | EC50 [5]: 0.2 µM | CC50 [6]: 510 µM | CC50 [7]: 520 µM | Ki [8]: 0.8 µM | Ki [9]: 0.06 µM | Ki [10]: 0.9 µM | Ki [11]: 0.2 µM | Ki [12]: 0.04 µM | SI [17]: 105 | SI [18]: >110 | CC50 [19]: 510 µM | Ki [16]: 0.4 µM
